Pf gametocyte: inhibitors of late stage P. falciparum gametocyte viability. AID 743093. actives 0.065% (n = 150,000). P. falciparum stage V gametocytes, ATP luminescence, 24 h. inhibition, % at 10.9 µM;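 active = inhibition above the mean plus 3 SD of compounds within the control limits, set per campaign, cut at about 38% in these data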;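 also: 0% = DMSO wells and 100% = medium only without gametocytes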
FLuc inhib CS: inhibits firefly luciferase, flagging false hits in luciferase inhibition screens | AID 1006 | ATPLite firefly luciferase biochemical luminescence, 10 min | actives 1.5% (n = 200,000) | inhibition, % at 10 µM;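 active = inhibition above about 50% when tested at 10 µM, limit read from the data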
Target sequence (P08659 whole entry, looked up): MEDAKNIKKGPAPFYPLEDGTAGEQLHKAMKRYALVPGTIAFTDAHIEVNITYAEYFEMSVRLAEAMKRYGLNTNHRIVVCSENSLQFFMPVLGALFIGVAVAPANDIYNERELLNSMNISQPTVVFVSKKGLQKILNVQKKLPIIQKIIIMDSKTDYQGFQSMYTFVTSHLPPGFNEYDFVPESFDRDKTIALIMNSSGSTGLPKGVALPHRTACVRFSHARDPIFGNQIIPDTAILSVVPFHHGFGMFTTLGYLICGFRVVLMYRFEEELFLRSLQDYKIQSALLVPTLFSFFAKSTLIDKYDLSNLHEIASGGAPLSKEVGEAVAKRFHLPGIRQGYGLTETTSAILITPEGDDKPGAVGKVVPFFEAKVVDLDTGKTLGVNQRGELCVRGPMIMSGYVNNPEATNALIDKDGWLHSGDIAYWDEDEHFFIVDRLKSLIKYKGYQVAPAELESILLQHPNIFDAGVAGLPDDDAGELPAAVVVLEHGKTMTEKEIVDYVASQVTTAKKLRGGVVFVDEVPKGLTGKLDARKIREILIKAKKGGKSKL
STAT1 act: activators of IFN-gamma induced STAT1 signaling; AID 932; NIH 3T3 STAT1-luciferase reporter, luminescence; 100% = IFN-gamma alone, no compound; activation (% of control), % at 5.5 µM; actives 2.6% (n = 200,000);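 active = activation above the screen-wide mean activation plus 3 SD, cut at about 130% in these data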;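 also: raw ratio to IFN-gamma control signal so 100% means no change and 0% no light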
FLuc act counter: firefly luciferase counter-screen for stimulation assays; 200,000 tested, under 10 active; P08659; activation factor at 10 µM; ATPlite luciferase biochemical, luminescence, 10 min; 0 = ATP-free wells, 1 = DMSO control;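 active = luciferase activation factor, scaled between plate controls, of at least 2 with compound at 10 µM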
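Assay system – cell-free luciferase reagent · Medium – PBS-based ATP solution · Dosing – test compounds dosed from 2 mM stocks in 100% DMSO · Timing – 10 min, room temperature · Technique – light output (luminescence) · Measure – luminescence gain marking luciferase activators · Controls – No-ATP low control, compound-free enzyme-plus-ATP high control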
APP 5'UTR act: APP 5'UTR luciferase reporter activation | AID 1276 | SH-SY5Y APP 5'UTR luciferase reporter, luminescence; zero percent = DMSO vehicle wells | activation, % at 2 µM | actives 1% (n = 190,000);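 active = activation above a set limit, based on mean plus 3 SD of controls, cut at about 140% in these data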
NF-kB expr up: NF-kB expression increase, human neuronal cells; NF-kB reporter expression; hits give high values; fold change at 12.5 µM; actives 1.6% (n = 190,000); AID 1239; in the data active = fold change above about 3.3
An asterisk follows results filed as active; · = not tested or not shown. Shown are actives, neighbours in structure and some others; about 3.5% of the full set was active somewhere.

SMILES | Pf gametocyte | FLuc inhib CS | STAT1 act | FLuc act counter | APP 5'UTR act | NF-kB expr up
Cc1nn(C(C)C(=O)NNC(=S)Nc2ccc(F)cc2)c(C)c1[N+](=O)[O-] (centres undefined) | · | -6 | 101 | 1.1 | -1 | 1.6
O=C(NCCN1CCOCC1)c1cc(-c2ccccc2)on1 | · | -6 | 110 | 1.1 | 29 | 6.3*
CCOCCCNc1ccc(-c2ccccc2)nn1 | · | 20 | 140* | 0.8 | 71 | 2.5
COc1cc(/C=N/N=C2/C(=O)Nc3ccccc32)ccc1O | · | 94* | 96 | 0.1 | -6 | 1.4
COc1ccc(CCCC(=O)N/N=C/c2cccc(OC)c2O)cc1C | -7 | 4 | 105 | 1 | -12 | 1.8
CNC(=S)N/N=C(\C)c1ccc(N2CCOCC2)cc1 | 21 | 14 | 98 | 0.9 | 31 | 6.3*
S=C(NCC1CCCO1)Nc1ccc(Cl)cc1Cl (centres undefined) | 20 | -1 | 118 | 1 | 32 | 2
Cc1cc(C(=O)COC(=O)c2ccc[nH]c2=O)c(C)n1C1CC1 | 1 | 64* | 120 | 0.4 | 4 | 0.86
Nc1nc2ccccc2n1C(=O)c1ccco1 | 23 | 43 | 139* | 0.6 | 131 | 3.1
CC(=O)c1ccc(Nc2nc(=O)c3cccnc3s2)cc1 | · | 2 | 136* | 1 | -4 | 3.9*
COc1cc(/C=N/N2C(=O)c3ccccc3C2=O)ccc1O | 15 | 57* | 93 | 0.4 | 6 | 1.1
COc1ccc(O)c(-c2cc(-c3cccc(Br)c3)n[nH]2)c1 | · | -2 | 102 | 1 | 85 | 3.4*
COc1cccc(-c2nc(CS(=O)CC(=O)NCc3ccccc3)c(C)o2)c1 (centres undefined) | · | -2 | 105 | 1 | · | 1
N#CCn1nnc(-c2ccc3c(c2)OCO3)n1 | -17 | 3 | 100 | 1 | 0 | 1.1
CC(C)(C)c1ccc(-c2noc(CCC(N)=O)n2)cc1 | 4 | 43 | 105 | 0.6 | -72 | 1.2
COc1cc(-c2nnn(CC(=O)N3CCOCC3)n2)cc(OC)c1OC | · | -6 | 100 | 1.1 | 1 | 1.1
Cc1nn(-c2nc3ccccc3s2)c(N)c1-c1ccc(Cl)cc1 | · | 13 | 126 | 0.9 | -8 | 1.8
COCc1nnc(NC(=O)c2ccc(S(=O)(=O)N(C)C3CCCCC3)cc2)o1 | · | -3 | 102 | 1 | 12 | 0.9
COCC(C)NCc1cccc(C)c1 (centres undefined) | 8 | -6 | 102 | 1.1 | -5 | 1.5
O=C(Nc1ccc2c(c1)OCCO2)c1ccc2nccnc2c1 | 0 | 80* | 125 | 0.2 | 165* | ·
Cc1cc(N)n2ncc(-c3ccc(F)cc3)c2n1 | · | 7 | 140* | 0.9 | 84 | 1.7
Clc1cccc(Nc2nc(-c3ccncc3)cs2)c1 | -6 | -4 | 114 | 1 | 46 | 1.2
CCOc1cc(/C=N/NC(=O)c2cc(-c3cccc(OC)c3)nc3ccccc23)ccc1O | 9 | · | · | · | · | ·
Cc1ccccc1NC(=O)c1cccc(NC(=O)c2ccccc2C(=O)O)c1 | -1 | · | · | · | · | ·
CC1(C)Cc2c(sc(NC(=O)c3ccco3)c2C#N)CO1 | · | 75* | 126 | 0.2 | 78 | 2.8
SMILES | Pf gametocyte | FLuc inhib CS | STAT1 act | FLuc act counter | APP 5'UTR act | NF-kB expr up
NC(=O)C1CCN(c2nc(-c3cc4ccccc4o3)cs2)CC1 | -27 | · | · | · | · | ·
Cc1ccnc2nc(C(=O)Nc3ccc4c(c3)OCO4)nn12 | · | 51* | 107 | 0.5 | 40 | 4*
Nc1c(-c2ccsc2)cnc2ncnn12 | 4 | -1 | 104 | 1 | -7 | 1.6
Cc1cc(OCc2cn3cccnc3n2)ccc1Cl | -2 | 16 | 131* | 0.8 | 37 | 2.1
CC1CCC/C(=C\Nc2ccc(O)cc2)C1=O (centres undefined) | 10 | 14 | 136* | 0.9 | -1 | 2.1
Cc1ccc(C(=O)NC(=S)Nc2ccc3c(c2)OCCO3)c(C)c1 | · | 8 | 108 | 0.9 | 38 | 2
CSc1ccc(/C=N/n2c(C)nnc2C)cc1 | 21 | -9 | 88 | 1.1 | -10 | 1.2
Oc1ccc(-c2nc3ccccc3s2)cc1 | -2 | · | · | · | · | ·
